Measurements published in ChEMBL document CHEMBL3286203, “Reactive oxygen species (ROS) inducible DNA cross-linking agents and their effect on cancer cells and normal lymphocytes” (J Med Chem, 2014).
The source made the active and inactive calls. The rule behind the calls is not given here.

Legend:
MOLT-4 = test: Cytotoxicity against human MOLT4 cells assessed as growth inhibition at 10 uM after 48 hrs by SRB assay; type: functional, cell-based
How it was run: (§1)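 Single-dose screen run by the NCI Developmental Therapeutics Program (NCI-60). Cells were grown in RPMI 1640 with 5% fetal bovine serum and 2 mM L-glutamine. They were plated at 5000–40 000 cells/well, depending on doubling time. Each line was run in two plates and exposed to 10 μM drug for 48 h at 37 °C, 5% CO2, 100% humidity. Read-out was growth percent.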

MDA-MB-468 [1] = test: Cytotoxicity against human MDA-MB-468 cells after 48 hrs by SRB assay; type: functional; conditions: MDA-MB-468, 48 h
How it was run: (§2)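 GI50 from the NCI Developmental Therapeutics Program in vitro human tumor cell screen. Cell lines were maintained in RPMI 1640 with 5% fetal bovine serum and 2 mM L-glutamine. They were seeded at 5000–40 000 cells/well, depending on each line's doubling time, then exposed to drug for 48 h at 37 °C, 5% CO2.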

BT-549 = test: Cytotoxicity against human BT549 cells after 48 hrs by SRB assay; type: functional; conditions: BT-549, 48 h
How it was run: (§3)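 GI50 was determined in the NCI Developmental Therapeutics Program in vitro 60-line cancer screen. Tumour lines were maintained in RPMI 1640 containing 5% FBS and 2 mM L-glutamine. Cells were inoculated at 5000–40 000 cells/well according to each line's doubling time before drug exposure.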

HCT-15 = test: Cytotoxicity against human HCT15 cells assessed as growth inhibition at 10 uM after 48 hrs by SRB assay; type: functional, cell-based
How it was run: (§4)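 NCI DTP 60-cell-line screen run at the NCI. Cells were grown in RPMI 1640 with 5% FBS and 2 mM L-glutamine. They were seeded at 5000–40 000 cells/well depending on doubling time and grown in two plates per line. Each was exposed to a single 10 μM dose for 48 h at 37 °C, 5% CO2, 95% air, 100% humidity. Read-out was percent growth.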

MDA-MB-468 [2] = test: Cytotoxicity against human MDA-MB-468 cells assessed as growth inhibition at 10 uM after 48 hrs by SRB assay; type: functional, cell-based; how it was run: as §1
UO-31 = test: Cytotoxicity against human UO31 cells assessed as growth inhibition at 10 uM after 48 hrs by SRB assay; type: functional, cell-based
How it was run: (§5)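 NCI-60 DTP human tumour line screen. Cells grown in RPMI 1640 with 5% fetal bovine serum and 2 mM L-glutamine, plated at 5000–40 000 cells/well according to doubling time. Single dose of 10 μM for 48 h at 37 °C, 5% CO2, 95% air, 100% humidity, two plates per line. Read-out is growth percent.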

MDA-MB-231 [3] = test: Cytotoxicity against human MDA-MB-231 cells assessed as growth inhibition at 10 uM after 48 hrs by SRB assay; type: functional, cell-based; how it was run: as §1
NCI-H226 = test: Cytotoxicity against human NCI-H226 cells assessed as growth inhibition at 10 uM after 48 hrs by SRB assay; type: functional, cell-based; how it was run: as §1
TK-10 = test: Cytotoxicity against human TK10 cells assessed as growth inhibition at 10 uM after 48 hrs by SRB assay; type: functional, cell-based; how it was run: as §5
[4] = Cytotoxicity against human HCT15 cells after 48 hrs by SRB assay; type: functional; conditions: HCT-15, 48 h; how it was run: as §3
[5] = Induction of [32P]-labeled 49-mer oligonucleotide duplex DNA 12 with GNC sequence at terminus (unknown origin) interstrand cross-linking at 1 mM after 16 hrs by PAGE
How it was run: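 32P-labelled 12a (1.0 μM) annealed with 1.5 equiv of 12b in 10 mM potassium phosphate pH 7 / 100 mM NaCl (65 °C for 3 min, then slow cooling). Duplex incubated with compound (final 1 μM–5 mM), with or without H2O2, in NaCl and potassium phosphate pH 8 at room temperature for 16 h. Quenched in formamide; 20% denaturing PAGE.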

CCRF-CEM = test: Cytotoxicity against human CCRF-CEM cells assessed as growth inhibition at 10 uM after 48 hrs by SRB assay; type: functional, cell-based; how it was run: as §4
IGROV-1 [6] = test: Cytotoxicity against human IGROV1 cells after 48 hrs by SRB assay; type: functional; conditions: IGROV-1, 48 h; how it was run: as §3
SF-539 [7] = test: Cytotoxicity against human SF539 cells assessed as growth inhibition at 10 uM after 48 hrs by SRB assay; type: functional, cell-based; how it was run: as §1
LOX IMVI = test: Cytotoxicity against human LOXIMVI cells assessed as growth inhibition at 10 uM after 48 hrs by SRB assay; type: functional, cell-based; how it was run: as §4
MDA-MB-231 [8] = test: Cytotoxicity against human MDA-MB-231 cells after 48 hrs by SRB assay; type: functional; conditions: MDA-MB-231, 48 h; how it was run: as §2
786-0 = test: Cytotoxicity against human 786-0 cells assessed as growth inhibition at 10 uM after 48 hrs by SRB assay; type: functional, cell-based; how it was run: as §4
SF-539 [9] = test: Cytotoxicity against human SF539 cells after 48 hrs by SRB assay; type: functional; conditions: SF-539, 48 h; how it was run: as §2
RXF 393 = test: Cytotoxicity against human RXF393 cells assessed as growth inhibition at 10 uM after 48 hrs by SRB assay; type: functional, cell-based; how it was run: as §1
A549 [10] = test: Cytotoxicity against human A549 cells after 48 hrs by SRB assay; type: functional; conditions: A549, 48 h; how it was run: as §3
T47D = test: Cytotoxicity against human T47D cells assessed as growth inhibition at 10 uM after 48 hrs by SRB assay; type: functional, cell-based; how it was run: as §5
HOP-92 = test: Cytotoxicity against human HOP92 cells assessed as growth inhibition at 10 uM after 48 hrs by SRB assay; type: functional, cell-based; how it was run: as §4
IGROV-1 [11] = test: Cytotoxicity against human IGROV1 cells assessed as growth inhibition at 10 uM after 48 hrs by SRB assay; type: functional, cell-based; how it was run: as §4
ACHN = test: Cytotoxicity against human ACHN cells assessed as growth inhibition at 10 uM after 48 hrs by SRB assay; type: functional, cell-based; how it was run: as §4
A549 [12] = test: Cytotoxicity against human A549 cells assessed as growth inhibition at 10 uM after 48 hrs by SRB assay; type: functional, cell-based; how it was run: as §4
K562 = test: Cytotoxicity against human K562 cells assessed as growth inhibition at 10 uM after 48 hrs by SRB assay; type: functional, cell-based; how it was run: as §4
NCI-H460 = test: Cytotoxicity against human NCI-H460 cells after 48 hrs by SRB assay; type: functional; conditions: NCI-H460, 48 h; how it was run: as §2
SK-MEL-2 = test: Cytotoxicity against human SK-MEL-2 cells assessed as growth inhibition at 10 uM after 48 hrs by SRB assay; type: functional, cell-based; how it was run: as §1
SF-268 = test: Cytotoxicity against human SF268 cells assessed as growth inhibition at 10 uM after 48 hrs by SRB assay; type: functional, cell-based; how it was run: as §1
PC-3 = test: Cytotoxicity against human PC3 cells after 48 hrs by SRB assay; type: functional; conditions: PC-3, 48 h; how it was run: as §2
DU-145 = test: Cytotoxicity against human DU145 cells assessed as growth inhibition at 10 uM after 48 hrs by SRB assay; type: functional, cell-based; how it was run: as §4
NCI-H322M = test: Cytotoxicity against human NCI-H322M cells assessed as growth inhibition at 10 uM after 48 hrs by SRB assay; type: functional, cell-based; how it was run: as §1
SR = test: Cytotoxicity against human SR cells assessed as growth inhibition at 10 uM after 48 hrs by SRB assay; type: functional, cell-based; how it was run: as §5
[13] = Cytotoxicity against human OVCAR8 cells after 48 hrs by SRB assay; type: functional; conditions: OVCAR-8, 48 h; how it was run: as §2
SK-MEL-28 = test: Cytotoxicity against human SK-MEL-28 cells assessed as growth inhibition at 10 uM after 48 hrs by SRB assay; type: functional, cell-based; how it was run: as §1

Row | SMILES | growth inhibition (GI) (MOLT-4) | growth inhibition (GI) (HCT-15) | growth inhibition (GI) (MDA-MB-468 [2]) | growth inhibition (GI) (UO-31) | growth inhibition (GI) (MDA-MB-231 [3]) | growth inhibition (GI) (NCI-H226) | growth inhibition (GI) (TK-10) | Activity [5] | growth inhibition (GI) (CCRF-CEM) | growth inhibition (GI) (SF-539 [7]) | growth inhibition (GI) (LOX IMVI) | growth inhibition (GI) (786-0) | growth inhibition (GI) (RXF 393) | growth inhibition (GI) (T47D) | growth inhibition (GI) (HOP-92) | growth inhibition (GI) (IGROV-1 [11]) | growth inhibition (GI) (ACHN) | growth inhibition (GI) (A549 [12]) | growth inhibition (GI) (K562) | growth inhibition (GI) (SK-MEL-2) | further results
1 | CC1(C)OB(c2ccc(N(CCCl)CCCl)cc2)OC1(C)C | Active | Active | Active | Active | Active | Active | Active | inactive | Active | Active | Active | Active | Active | Active | Active | Active | Active | Active | Active | Active | GI50 (MDA-MB-468 [1]): 1.6 µM; GI50 (BT-549): 10.5 µM; GI50 [4]: 13.2 µM; GI50 (IGROV-1 [6]): 15.6 µM; GI50 (MDA-MB-231 [8]): 16.5 µM; GI50 (SF-539 [9]): 5.7 µM; GI50 (A549 [10]): 2.69 µM; GI50 (NCI-H460): 0.33 µM; growth inhibition (GI) (SF-268): Active; GI50 (PC-3): 14.3 µM; growth inhibition (GI) (DU-145): Active; growth inhibition (GI) (NCI-H322M): Active; growth inhibition (GI) (SR): Active; GI50 [13]: 7.83 µM; growth inhibition (GI) (SK-MEL-28): Active
2 | CC1(C)OB(c2ccc(N(CCBr)CCBr)cc2)OC1(C)C | Active | Active | Active | Active | Active | Active | Active | inactive | Active | Active | Active | Active | Active | Active | Active | Active | Active | Active | Active | Active | growth inhibition (GI) (SF-268): Active; growth inhibition (GI) (DU-145): Active; growth inhibition (GI) (NCI-H322M): Active; growth inhibition (GI) (SR): Active; growth inhibition (GI) (SK-MEL-28): Active
3 | CC1(C)OB(c2ccc(N(CCBr)CCOS(C)(=O)=O)cc2)OC1(C)C | Active | Active | Active | Active | Active | Active | Active | inactive | Active | Active | Active | Active | Active | Active | Active | Active | Active | Active | Active | Active | growth inhibition (GI) (SF-268): Active; growth inhibition (GI) (DU-145): Active; growth inhibition (GI) (NCI-H322M): Active; growth inhibition (GI) (SR): Active; growth inhibition (GI) (SK-MEL-28): Active
4 | CC1(C)OB(c2ccc(COC(=O)N(CCCl)CCCl)cc2)OC1(C)C | inactive | inactive | inactive | inactive | inactive | inactive | inactive | inactive | inactive | inactive | inactive | inactive | inactive | inactive | inactive | inactive | inactive | inactive | inactive | inactive | growth inhibition (GI) (SF-268): inactive; growth inhibition (GI) (DU-145): inactive; growth inhibition (GI) (NCI-H322M): inactive; growth inhibition (GI) (SR): inactive; growth inhibition (GI) (SK-MEL-28): inactive
